Screening data: PubChem, several laboratories
TPT1 inh: C. albicans TPT1 enzyme inhibition; recombinant caTPT1, FP RNA substrate dephosphorylation; inhibition, % at 5 µM; 300,000 compounds, 0.81% hits;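 active means inhibition above the mean of all tested compounds plus 3 SD, set per screening campaign, cut at about 24% in these data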
Rpn11 inh: blocks the human proteasome subunit Rpn11 | O00487 | human 26S proteasome, Ub4-pepOG fluorescence polarization; 20S core pre-blocked with epoxomicin | inhibition, % at 20 µM | 360,000 compounds, 0.59% hits | AID 588493;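 active means inhibition at 20 µM, scaled to each plate's controls, above about 33%, limit read from the data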
IDE act: boosts human insulin-degrading enzyme activity in HEK cells. P14735. FAbeta-B cleavage, fluorescence polarization; 0% vehicle, 100% cell-free pure enzyme wells. activation, % at 5.96 µM. 340,000 compounds, 0.073% hits. AID 493087;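 active means activation above the mean of all tested compounds plus 3 SD, set per screening campaign, cut at about 17% in these data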
HNF4A DNA FP: change in binding of human HNF4 alpha to DNA. P41235. HNF4a-FITC DNA binding, fluorescence polarization, 1 h. activity change, % at 10 µM. 360,000 compounds, 0.3% hits; in the data active means activity change above about 30%, passing the limit was not always enough
Target sequence (P41235 whole entry, looked up): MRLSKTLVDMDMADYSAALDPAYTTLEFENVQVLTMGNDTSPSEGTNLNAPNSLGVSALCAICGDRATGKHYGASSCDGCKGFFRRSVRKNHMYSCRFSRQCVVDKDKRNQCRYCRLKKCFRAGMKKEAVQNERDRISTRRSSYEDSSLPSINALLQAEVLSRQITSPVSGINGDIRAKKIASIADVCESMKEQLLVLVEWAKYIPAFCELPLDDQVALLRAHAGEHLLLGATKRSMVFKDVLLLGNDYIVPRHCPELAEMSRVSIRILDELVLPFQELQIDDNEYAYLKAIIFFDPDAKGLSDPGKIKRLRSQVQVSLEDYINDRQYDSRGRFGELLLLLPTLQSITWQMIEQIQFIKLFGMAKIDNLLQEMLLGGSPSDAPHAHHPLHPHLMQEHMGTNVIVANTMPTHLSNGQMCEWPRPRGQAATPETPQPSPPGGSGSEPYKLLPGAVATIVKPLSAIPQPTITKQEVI
CSN inh: inhibitors of human CSN-mediated cullin deneddylation | Q92905 | Purified CSN, SCF-Nedd8-OG deneddylation, fluorescence polarization | inhibition, % at 12.5 µM | 360,000 compounds, 0.38% hits | AID 651999;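 active means pattern-corrected inhibition above about 35%, with an unprinted fluorescence ratio check between 0.5 and 1.5, limit read from the data, passing the limit was not always enough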
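Material: human Csn5 produced in HEK293T cells; Input: enzyme 0.24 nM; Reagent: SCFSkp2-Nedd8OG substrate at 10 nM final; Dosing: 12.5 µM compound; Incubation: 90 min reaction at room temperature; Detection: fluorescence polarization of the substrate; Evaluation: % inhibition of substrate cleavage by Csn5; Control set: substrate-only high control, full reaction low control.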
IDE cell inh: cellular human IDE inhibition; P14735; HEK cells, FAbetaB cleavage, fluorescence polarization; inhibition, % at 5.59 µM; 320,000 compounds, 0.41% hits; AID 434962;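 active means percent inhibition above the average of all tested compounds plus 3 SD, set per screening campaign, cut at about 16% in these data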;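 further: IDE supplied by intact live HEK cells; FP after avidin binding of uncleaved biotin substrate so inhibition keeps polarization high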
TPT1 inh confirm: confirmation of Candida albicans TPT1 inhibitors; AID 2149; shares compounds with TPT1 inh; 2,400 compounds, 74% hits; recombinant caTPT1, fluorescence polarization, RNase T1 coupled; inhibition, % at 5 µM;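 active means inhibition above the primary screen limit, the mean inhibition of all tested compounds plus 3 SD, cut at about 25% in these data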
RNase T1 counter: RNase T1 inhibition in TPT1 counter-screen. shares compounds with TPT1 inh. RNase T1 cleavage, fluorescence polarization, 1536-well. inhibition, % at 5 µM. 2,400 compounds, 83% hits;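 active means inhibition above the solvent-only control well mean plus 3 SD, limit set per screening run, cut at about 23% in these data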;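 further: inhibitors block cleavage so intact labeled substrate keeps polarization high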
Target sequence (P00651 whole entry, looked up): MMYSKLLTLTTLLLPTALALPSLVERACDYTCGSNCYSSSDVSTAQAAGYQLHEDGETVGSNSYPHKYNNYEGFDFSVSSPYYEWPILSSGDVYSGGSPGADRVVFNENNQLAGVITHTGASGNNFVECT
Large screens that a line does not name were inactive (follow-up assays come after a bar, where shown). Shown are actives, neighbours in structure and some others; about 1.7% of the full set was active somewhere.

Cc1ccc(O)c(C(=O)c2cc(C#N)c3nc4ccccc4n3c2)c1	TPT1 inh 39.5 (not shown: Rpn11 inh) | TPT1 inh confirm 59.4 | RNase T1 counter 72.2
CC[C@@]1(C(=O)OC)N[C@H](CN(C)C(=O)c2ccc(C)cc2)[C@@H]2C(=O)N(Cc3ccccc3)C(=O)[C@@H]21	none (no result: TPT1 inh)
C=CCn1c(SCC(=O)N(CC)C2CCS(=O)(=O)C2)nc2ccccc2c1=O (stereo not given)	TPT1 inh 52 | TPT1 inh confirm inactive | RNase T1 counter inactive
CC(C)(O)[C@H](O)Cc1cc2ccc(=O)oc2cc1O[C@@H]1O[C@H](CO)[C@@H](O)[C@H](O)[C@H]1O	none (no result: TPT1 inh)
O=c1[nH]c2ccccc2nc1-c1nnnn1Cc1ccccc1	none (no result: TPT1 inh, Rpn11 inh, IDE act, IDE cell inh)
COc1cc(/C=C2/C(=O)NN(c3ccc(F)cc3)C2=O)cc(Cl)c1O	TPT1 inh 39.8 | TPT1 inh confirm 79.9 | RNase T1 counter 99.1
CN(C)c1ccc(/C=C2\C(=N)N3C(=NC2=O)Sc2cc(S(C)(=O)=O)ccc23)cc1	TPT1 inh 122.0 (no result: Rpn11 inh, IDE act, HNF4A DNA FP, CSN inh) | TPT1 inh confirm 87.9 | RNase T1 counter 86.0
CCOC(=O)c1sc2nc(C)nc(SCC(=O)NC(C)CCc3ccccc3)c2c1C (stereo not given)	TPT1 inh 25.0 | TPT1 inh confirm 40.6 | RNase T1 counter 51.4
CCc1cccc(C)c1NC(=O)C1CC(=O)N(C2CCCC2)C1 (stereo not given)	none (no result: TPT1 inh)
COc1cc(/C=N/NC(=O)CC#N)cc(Br)c1O	TPT1 inh 27 | TPT1 inh confirm inactive | RNase T1 counter inactive
OCCCNc1ncnc2sc3c(c12)CCN(Cc1ccccc1)C3	TPT1 inh 24.4 | TPT1 inh confirm 49.3 | RNase T1 counter 63.8
CCCCCCc1cc2cc(-c3nnc(-c4ccccc4OC)o3)c(=O)oc2cc1O	TPT1 inh 97.5, IDE cell inh 48.0 (not shown: Rpn11 inh) | TPT1 inh confirm 97.3 | RNase T1 counter 114.2
O=C(CCCN1C(=O)/C(=C\c2ccco2)SC1=S)Nc1ccc2ccccc2c1	none
CCN1/C(=C\C(C)=O)Sc2ccc(OC)cc21	none
COc1ccccc1-c1cc2nc(-c3ccccc3)cc(N3CCN(C(=O)c4ccco4)CC3)n2n1	none (no result: TPT1 inh, IDE act, IDE cell inh)
CCN1CCc2c(sc(NC(=S)NC(=O)c3ccc(Cl)cc3)c2C(N)=O)C1	TPT1 inh 27 (not shown: Rpn11 inh) | TPT1 inh confirm 30 | RNase T1 counter 36
CCSc1ccc([C@@H]2[C@H]3C(=O)N(CC)C(=O)[C@H]3[C@]3(C(=O)OC)CCCCN23)cc1	TPT1 inh 24 | TPT1 inh confirm 39 | RNase T1 counter 49
O=C(O)Cc1sc(NCCc2ccccc2)nc1-c1ccc(F)cc1	TPT1 inh 27 | TPT1 inh confirm inactive | RNase T1 counter inactive
COc1ccc(NC(=O)c2c(N)cnn2C)cc1	none
Cc1ccc(S(=O)(=O)N/N=C\c2cn(CC(N)=O)c3ccccc23)cc1C	none
CCN1CCc2c(sc(NC(=O)c3ccc(S(=O)(=O)N(C)c4ccccc4)cc3)c2C(=O)NC)C1	TPT1 inh 133 | TPT1 inh confirm 150 | RNase T1 counter 145
Cc1cc(/C=C2\SC(=S)N(Cc3ccco3)C2=O)c(C)n1-c1ccccc1	TPT1 inh 101.6, HNF4A DNA FP 45.5 (not shown: Rpn11 inh) | TPT1 inh confirm 98.5 | RNase T1 counter 105.8
COc1ccc(/C=C2\SC(c3ccc(C)cc3)=NC2=O)cc1OC	TPT1 inh 86.8, HNF4A DNA FP 85.7 (not shown: Rpn11 inh) | TPT1 inh confirm 83.9 | RNase T1 counter 89.9
CC(=O)NCCN=C(C)c1sc2ccccc2c1O	none
C=CCN1C(=O)/C(=C/c2ccsc2)SC1=S	none
COc1cccc(/C=N/NC(=O)c2oc3nc(-c4ccccc4)cc(-c4ccco4)c3c2N)c1	TPT1 inh 82, HNF4A DNA FP 39 (not shown: Rpn11 inh) | TPT1 inh confirm 86 | RNase T1 counter 97
C[C@H](CO)N1C[C@H](C)[C@H](CN(C)S(=O)(=O)c2cccc(F)c2)Oc2ncc(-c3cccc(C(=O)N(C)C)c3)cc2C1=O	none (no result: TPT1 inh, IDE act, IDE cell inh)
CC(=O)OCC1=C(C(=O)O)N2C(=O)C(NC(=O)CCn3nc(C(F)(F)F)c(Br)c3C3CC3)C2SC1 (stereo not given)	none
CN1C(=CC=C2C=C(I)C(=O)C(I)=C2)C(C)(C)c2ccccc21	none (not shown: TPT1 inh, Rpn11 inh, IDE cell inh)
CC(=O)NC1=NC(=O)/C(=C/c2cc(C)n(-c3ccc(NC(C)=O)cc3)c2C)S1	TPT1 inh 68, HNF4A DNA FP 82 (not shown: Rpn11 inh) | TPT1 inh confirm 102 | RNase T1 counter 109
COc1cc(/C=C2\SC(N)=NC2=O)ccc1OCC(=O)Nc1ccc(C)cc1	none
Cc1ccc(-c2nn(-c3ccccc3)cc2/C=C2\SC(=S)N(CC(=O)O)C2=O)cc1	none
CN(C)c1ccc(/C=C2\N=C(c3ccc(Cl)c([N+](=O)[O-])c3)NC2=O)cc1	TPT1 inh 53 | TPT1 inh confirm 86 | RNase T1 counter 94
CC1=C/C(=C\c2ccc(Br)o2)C(=O)O1	none
CCOC(=O)c1c(N)sc2c1CCN(CCc1ccccc1)C2	TPT1 inh 28 (not shown: Rpn11 inh) | TPT1 inh confirm inactive | RNase T1 counter 24
CCOC(=O)c1c(NC(=S)Nc2ccccc2)sc2c1CCN(CCc1ccccc1)C2	TPT1 inh 120 (no result: Rpn11 inh, IDE act, HNF4A DNA FP, CSN inh) | TPT1 inh confirm 114 | RNase T1 counter 113
CN=c1scc(-c2ccccc2F)n1/N=C/c1ccc[nH]1	TPT1 inh 50 | TPT1 inh confirm 27 | RNase T1 counter 36
Cc1ccc(OCC(=O)N2CCN(c3ccc([N+](=O)[O-])c(N4CCOCC4)c3)CC2)cc1	TPT1 inh 30.8 | TPT1 inh confirm inactive | RNase T1 counter inactive
CCCCCCNC(=O)C(C#N)c1nc2ccccc2nc1N1CCCC1 (stereo not given)	TPT1 inh 63, CSN inh 40 | TPT1 inh confirm 28 | RNase T1 counter 33
CCN(C(=O)CSc1nnc(SC)s1)c1c(N)n(Cc2ccccc2)c(=O)[nH]c1=O	none (no result: TPT1 inh)
COc1ccccc1NC(=O)Nc1sccc1-c1nc2ccccc2s1	TPT1 inh 33 (no result: IDE act) | TPT1 inh confirm 34 | RNase T1 counter 49
O=C1CCCN1C(=O)CSc1ccc2ccccc2n1	none (no result: TPT1 inh)
C=CCN1C(=O)CS/C1=C(\C#N)S(=O)(=O)c1ccc(C)cc1	TPT1 inh 74 | TPT1 inh confirm inactive | RNase T1 counter inactive
COc1cc(C=c2c3ccccc3n3c2cc(-c2ccccc2)[n+]3C)cc(OC)c1OC	none (no result: TPT1 inh, IDE cell inh)
CCN1CCN(c2cc(N3CCN(C(=O)c4ccco4)CC3)c3c4c(onc24)-c2ccccc2C3=O)CC1	TPT1 inh 40 | TPT1 inh confirm 43 | RNase T1 counter inactive
Cc1ccc(C2C3CSCC=C3C(C#N)=C(N)C2(C#N)C#N)cc1 (stereo not given)	TPT1 inh 27 | TPT1 inh confirm inactive | RNase T1 counter 29
